Beta2AR agonist: human beta-2 adrenergic receptor agonism by FAP. P07550. Am2.2-beta2AR cells, FAP receptor internalization, flow cytometry. response, % (test concentration not listed). hit rate 0.43% among 340,000. AID 504454;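 active = response above a set limit, near 3 SD of response in nonfluorescent compounds, cut at about 42% in these data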
MEKK2 mut-MEK5: signal of MEK5 binding to mutant human MEKK2 PB1 domain; hit rate 0.35% among 290,000; percent response, % at 10 µM; AID 1530; bead flow cytometry, Alexa488-MEK5 binding to MEKK2 mutant; in the data active = percent response above about 24%, passing the limit was not always enough
Dynein cargo inh: dynein cargo transport inhibition; 3617.4 mouse cells, GR-EGFP nuclear translocation imaging; test concentration mostly 20 µM; stimulated with dexamethasone, 1 µM; stronger effect = lower value; z-score, hits read low; hit rate 0.47% among 220,000; AID 1381;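 active = plate z-score of nuclear minus cytoplasmic receptor signal below a set negative limit, without overly bright fluorescence or cell loss, cut at about -3.5 in these data, passing the limit was not always enough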;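 also: z-score of nuclear minus cytoplasmic ring GR-EGFP intensity difference per well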
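Buffer or medium: tet-free, stripped-serum medium; Also added: dexamethasone, 1.0 µM final; Technique: high-content fluorescence imaging after fixation; Times: 48 h induction, 1 h compound, 30 min dex at 37 °C; Read-out: per-cell GR-EGFP intensity, nucleus versus surrounding cytoplasmic ring, well-averaged.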
ATG4B inhibitor: blocks human ATG4B protease cleavage of LC3 substrate | Q9Y4P1 | inhibition, % at 8.33 µM | AID 504462 | ATG4B cleavage of LC3-PLA2, NBD-HPC fluorescence, 1 h | hit rate 0.51% among 340,000; in the data active = inhibition above about 40%
MEKK3 PB1 HTS: modulators (inhibitors or enhancers) of MEK5 binding to human MEKK3 PB1 domain; Q99759; bead-based flow cytometry, Alexa488-MEK5 binding to MEKK3; actives lie on both sides; 0 = blocked by unlabeled MEK5, 100 = vehicle; binding response (% of control), % at 10 µM; hit rate 1.4% among 290,000; AID 1529;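 active = binding response more than 3 SD above or below the average of its plate-row segment, actives on both sides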;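 also: Alexa488 bead fluorescence after subtracting the streptavidin-only scavenger bead signal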
Target sequence (Q99759 whole entry, looked up, the tested form may be a part): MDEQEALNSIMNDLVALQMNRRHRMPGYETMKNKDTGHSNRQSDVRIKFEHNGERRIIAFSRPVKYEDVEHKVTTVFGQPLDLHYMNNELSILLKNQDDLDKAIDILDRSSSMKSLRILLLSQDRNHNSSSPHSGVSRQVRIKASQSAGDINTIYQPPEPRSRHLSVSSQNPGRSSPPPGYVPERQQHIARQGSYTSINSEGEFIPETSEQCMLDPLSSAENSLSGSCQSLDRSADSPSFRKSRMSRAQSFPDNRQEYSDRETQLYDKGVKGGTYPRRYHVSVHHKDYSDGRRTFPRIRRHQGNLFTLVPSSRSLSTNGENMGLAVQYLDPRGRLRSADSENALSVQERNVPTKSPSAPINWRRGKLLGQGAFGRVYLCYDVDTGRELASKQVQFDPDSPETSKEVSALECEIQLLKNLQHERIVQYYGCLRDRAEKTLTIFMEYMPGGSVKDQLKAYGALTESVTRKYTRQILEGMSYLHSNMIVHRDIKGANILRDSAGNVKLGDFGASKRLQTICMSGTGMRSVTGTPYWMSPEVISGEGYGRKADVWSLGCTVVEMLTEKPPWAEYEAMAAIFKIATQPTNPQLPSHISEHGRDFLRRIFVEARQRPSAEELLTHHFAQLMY
MEKK2 WT-MEK5: raises or lowers MEK5 binding to wildtype human MEKK2 PB1 domain | bead flow cytometry, Alexa488-MEK5 binding to MEKK2 WT; actives lie on both sides | binding response (% of control), % at 10 µM | hit rate 1.1% among 290,000; in the data active = binding response below about 67% or above about 130%
B2AR ag CP1: agonists of human beta-2 adrenergic receptor; Am2.2-beta2AR cells, FAP surface receptor, flow cytometry; stronger effect = lower value; hit rate 25% among 1,100; AID 540358; percent response (surface receptor), % at 10 µM; shares compounds with Beta2AR agonist;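 active = surface receptor percent response at or below 58%, roughly 3 SD from nonfluorescent compounds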
FAP fluor counter: fluorescence artifact in beta-2AR agonist FAP counterscreen. Am2.2 cells, FAP fluorogen flow cytometry; stronger effect = lower value. AID 588765. calls only at 10 µM. 1,100 tested, under 10 active. shares compounds with Beta2AR agonist;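 active = percent response below a set limit in fluorescence channel 1 and below 50% in channel 8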
Hits are given with their value; - = inactive; . = not tested or not shown. Hits are enriched below; roughly 2.9% of the tested compounds scored in any of these assays.

SMILES	Beta2AR agonist	MEKK2 mut-MEK5	Dynein cargo inh	ATG4B inhibitor	MEKK3 PB1 HTS	MEKK2 WT-MEK5	B2AR ag CP1	FAP fluor counter
O=C(N/N=C/c1ccccc1OC(F)F)NC1CCCCC1	-	-	-	-	-	-	.	.
Cc1ccc(OCc2cc(C(=O)NCc3ccc(OC(F)(F)F)cc3)no2)cn1	52.0	-	.	-	-	-	40.0	-
CCOc1ccccc1OCC(=O)Nc1cc(S(=O)(=O)N2CCCCC2)ccc1N1CCN(CC)CC1	-	.	.	-	.	.	.	.
CCOc1ccc2nc(NC(=O)CSc3nc4cccnc4n3C)sc2c1	49.5	-	-	-	-	-	-	-
O=C(CSc1cccc2cccnc12)Nc1cc(C(=O)O)cc(C(=O)O)c1	-	-	.	-	-	-	.	.
Cc1ccc(NC(=S)NCCc2c[nH]c3ccccc23)cc1	-	-	-	-	-	-	.	.
COC(=O)Nc1ccc(S(=O)(=O)N2CCCc3cccc(O)c32)cc1	52.3	-	-	-	-	-	-	-
O=C(c1ccc(OC2CCN(Cc3cccc(F)c3)CC2)cc1)N1CCCCC1	-	-	.	-	-	-	.	.
COc1ccc(NC(=O)C(c2ccc(OC)cc2)N(C)C(=O)CC2NC(=O)NC2=O)cc1 (stereo not drawn)	-	-	-	-	-	-	.	.
N#Cc1ccc(C(=O)Nc2cc(S(=O)(=O)Nc3ccc(Cl)cc3)ccc2N2CCCCC2)cc1	43.8	-	-	-	-	-	-	-
COc1ccc(-c2csc(N)n2)cc1	-	-	-	-	-	-	.	.
C[C@]12CC[C@@H]3c4ccc(O)cc4CC[C@H]3[C@@H]1CC[C@@H]2OC(=O)CCC1CCCC1	-	-	.	-	-	-	.	.
COc1ccccc1NC(=O)Cn1cc(C(=O)C(=O)N2CCOCC2)c2ccccc21	-	-	.	-	-	-	.	.
CCN(CC)CCNc1ncnc2c1sc1nc(N3CCCC3)c3c(c12)CC(C)(C)OC3	65	-	-	-	-	150	-	-
O=C(OCC(=O)N1CCc2ccccc2C1)c1cccnc1Cl	-	-	-	-	-	-	.	.
CN(C)S(=O)(=O)c1ccc2c(c1)C(CC(=O)O)OC2=O (stereo not drawn)	49	-	-	-	-	-	-	-
COc1cc(OC)cc(C(=O)Oc2c(CN3CCOCC3)cc(Cl)c3cccnc23)c1	-	-	-	-	-	-	-	-
COc1ccc(CCNC(=O)CCNC(=O)c2ccccc2Cl)cc1	-	-	.	-	-	-	.	.
O=C(CC(=O)c1ccccc1)CC(O)(C=Cc1ccccc1)c1ccccc1 (stereo not drawn)	-	.	.	-	.	.	.	.
O=C(Nc1ccc2nc(-c3cccs3)c(-c3cccs3)nc2c1)N1CCOCC1	59.1	-	-	-	-	-	20.2	-
O=C(CNC(=O)C(c1ccccc1)c1ccccc1)N/N=C/c1cccnc1	-	-	-	-	-	-	.	.
O=C(CSC(=S)N1CCCC1)NCC(=O)Nc1ccccc1Br	-	.	.	-	.	.	.	.
O=C(CSc1nnc(-c2ccncc2)n1Cc1ccco1)N1c2ccccc2Sc2ccc(Cl)cc21	84.7	-	-	-	-	-	6.7	-
Cc1cc(OCC(=O)Nc2ccncc2)cc(C)c1Cl	-	-	.	-	-	-	.	.
O=[N+]([O-])c1cc([N+](=O)[O-])c2oc(-c3ccccc3)c(Br)c2c1O	-	-	.	-	-	-	.	.
SMILES	Beta2AR agonist	MEKK2 mut-MEK5	Dynein cargo inh	ATG4B inhibitor	MEKK3 PB1 HTS	MEKK2 WT-MEK5	B2AR ag CP1	FAP fluor counter
Cc1cc(NCCCN2CCOCC2)n2ncc(-c3ccccc3)c2n1	-	-	-	-	-	-	.	.
Cc1cc(C)n(-c2nc(SCC(=O)Nc3nccs3)c3c4c(sc3n2)COC(C)(C)C4)n1	92.8	-	-	-	-	-	-	-
Clc1ccc(Cl)c(OCCCCNCc2ccccc2)c1	46	-	-	-	-	-	-	-
Cc1cccc(Nc2n[nH]c(C)c2[N+](=O)[O-])c1	64	-	-	-	-	-	-	-
COC(=O)C1=C(C(=O)OC)C(c2ccccc2O)c2sc(=O)[nH]c2S1 (stereo not drawn)	99.6	-	-	-	-	-	-	-
O=S1(=O)CCN(c2ccccc2CC(c2c[nH]c3ccccc23)c2c[nH]c3ccccc23)CC1	-	.	.	-	.	.	.	.
COc1ccccc1C(=O)NC(=O)COC(=O)Cc1ccc(F)cc1	58.5	.	.	-	.	.	-	-
Cc1ccc(CNC(=O)CCCCn2c(=O)[nH]c3ccsc3c2=O)cc1	-	-	-	-	-	-	-	-
COc1cc(/C=N/NC(=O)c2ccc(CN(C)S(=O)(=O)c3ccc(C)cc3)cc2)ccc1O	-	-	-	-	-	-	.	.
O=C(CSc1nc(C2CCCCC2)n(-c2ccccc2)n1)NCCN1C(=O)CSC1=O	-	-	-	-	-	-	.	.
C=CCn1c(C)cc(C(=O)COc2ccc(N(C)S(=O)(=O)c3ccc(NC(C)=O)cc3)cc2)c1C	44.2	.	.	-	.	.	-	-
O=C(Nc1ccc(-c2cccc(F)c2)cc1)C1CCCN(Cc2ccccn2)C1 (stereo not drawn)	-	-	.	-	-	-	-	-
CN1CCN(Cc2cc(COCc3ccccc3)c3cccnc3c2O)CC1	-	-	-	-	-	-	-	-
O=c1[nH]c2ccccc2cc1CN(Cc1ccco1)S(=O)(=O)c1ccc(F)cc1	-	-	.	-	-	-	-	-
O=C(c1ccc(OC2CCN(Cc3ccccc3C(F)(F)F)CC2)cc1)N1CCCCC1	-	-	.	-	-	-	-	-
c1ccc(CSc2nnnn2-c2cccc3ccccc23)nc1	43.3	-	-	-	-	-	38.9	-
CCC(=O)Nc1ccc(-c2nn3c(C)nnc3s2)cc1C	59.7	-	-	-	-	-	-	-
Cn1c(N2CCN(c3ccccn3)CC2)nc2c1c(=O)n(Cc1ccc(Cl)cc1)c(=O)n2C	127	-	-	-	-	-	23	-
COc1ccccc1C(C)Nc1nc(-c2cccnc2)nc2ccccc12 (stereo not drawn)	-	-	.	-	-	-	-	-
CC1CCCN(C(=O)COC(=O)c2ccc(=O)n(Cc3ccccc3)n2)C1 (stereo not drawn)	-	.	.	-	.	.	.	.
CNC(=S)N/N=C(\C)c1ccc(Cl)s1	-	-	-	-	-	-	-	-
